Screens: PubChem BioAssay, The Scripps Research Institute Molecular Screening Center
rCAG binder – binders of r(CAG) RNA repeats, primary screen, biochemical, fluorescence; inhibition, % at 3 µM; r(CAG) RNA repeat, TO-PRO-1 dye displacement fluorescence; hit rate 1.3% among 370,000;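 active means inhibition above the plate cutoff, the mean of all test compounds on that plate plus 3 SD, cut at about 35% in these data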;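 further: 0% = DMSO alone and 100% = 100 µM mitoxantrone as full dye displacement; higher means more dye released from RNA so lower well fluorescence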
SIAE inh – human SIAE inhibitors, primary screen, biochemical, fluorescence polarization, FP-Rh probe, 1536-well HTS. SIAE FP-Rh probe binding. inhibition, % at 9.66 µM. hit rate 0.69% among 370,000;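 active means inhibition above a cutoff: mean of compounds within the control limits plus 3 SD of those, cut at about 17% in these data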;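 further: 0% = plate median of compound wells and 100% = probe without SIAE protein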
TCR-CD3 inh – inhibitors of human TCR-CD3 interaction, primary screen, biochemical, fluorescence, TAMRA-labeled TCR probe. T-cell receptor (TCR). inhibition, % at 9.4 µM. hit rate 0.37% among 360,000. AID 651800, 2012; in the data active means inhibition above about 19%;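 further: recombinant mutant TCR 2C K166C tagged with TAMRA read by polarization; 0% = receptor in buffer alone and 100% = receptor with positive control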
HTRA1 inh – HTRA1 serine protease inhibitors, primary screen, biochemical, fluorescence polarization, HTS | AID 504803, 2011 | Q92743 | inhibition, % at 5.96 µM | hit rate 0.5% among 340,000 | recombinant HTRA1, FP-rhodamine activity-based probe; in the data active means inhibition above about 36%;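 further: 0% = enzyme with DMSO and 100% = wells lacking enzyme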
Target sequence (Q92743 whole entry, looked up): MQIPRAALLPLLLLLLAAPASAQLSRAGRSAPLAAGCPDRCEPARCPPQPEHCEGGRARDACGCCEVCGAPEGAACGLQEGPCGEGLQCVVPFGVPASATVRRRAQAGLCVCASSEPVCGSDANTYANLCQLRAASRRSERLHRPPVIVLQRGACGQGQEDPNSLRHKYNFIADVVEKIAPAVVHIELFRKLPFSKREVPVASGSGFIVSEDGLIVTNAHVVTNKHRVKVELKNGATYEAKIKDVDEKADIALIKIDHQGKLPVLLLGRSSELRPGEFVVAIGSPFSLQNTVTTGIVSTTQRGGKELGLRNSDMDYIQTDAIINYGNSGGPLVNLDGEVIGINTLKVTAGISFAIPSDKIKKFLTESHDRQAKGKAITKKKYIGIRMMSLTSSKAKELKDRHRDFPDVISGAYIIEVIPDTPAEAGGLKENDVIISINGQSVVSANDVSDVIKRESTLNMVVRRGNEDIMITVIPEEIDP
mABHD4 FP – ABHD4 inhibitors, primary screen, biochemical, fluorescence polarization, mouse; purified mABHD4, FP-Rh probe fluorescence polarization; inhibition, % at 8.92 µM; hit rate 0.54% among 370,000; AID 720543, 2013;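 active means inhibition exceeding the mean over every tested compound plus 3 SD, cut at about 30% in these data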;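 further: 0% = plate median of compound wells and 100% = S159A mutant with DMSO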
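Test system: mABHD4 protein; Read-out basis: % inhibition; Incubation: 45 min + 60 min at 25 °C; Repeats: single replicate; Technique: fluorescence polarization with parallel and perpendicular emission, 525/598 nm; Compound: 8.92 µM, single dose; Benchmarks: full inhibition S159A mutant plus DMSO, zero as sample-well median.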
rCAG binder conf – small molecules binding CAG repeat RNA – biochemical, fluorescence, confirmation. shares compounds with rCAG binder. r(CAG) RNA repeat, TO-PRO-1 dye displacement fluorescence. inhibition, % at 3 µM. hit rate 70% among 4,300. AID 652065, 2013;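 active means inhibition above a per-plate cutoff, the mean inhibition of sample wells plus 3 SD, cut at about 35% in these data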;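 further: loss of TO-PRO-1 fluorescence as compound displaces dye from 1x1 AA loop RNA; 0% = DMSO only wells and 100% = 100 µM mitoxantrone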
DNA CAG counter – displacement of TO-PRO-1 from CAG DNA duplex, counter-screen for rCAG RNA repeat binder project, biochemical, fluorescence, TO-PRO-1 dye, d(CAG) DNA oligo | shares compounds with rCAG binder | d(CAG) DNA oligo TO-PRO-1 dye displacement | inhibition, % at 3 µM | hit rate 94% among 4,300 | AID 652068, 2013;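 active means inhibition above its plate's cutoff, the mean test-well inhibition plus 3 SD, cut at about 4.8% in these data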;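 further: 0% = DNA dye mix with DMSO and 100% = 100 µM mitoxantrone; hits displace the dye from DNA and so lower well fluorescence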
An asterisk follows results filed as active. Rows were chosen to be rich in hits. Some 2.5% of all compounds tested hit in one or more screens of this group.

Screening Cc1nc(C)c(CC(=O)N/N=C/c2ccc(O)cc2)c(=O)[nH]1 returned rCAG binder -3, SIAE inh -1, TCR-CD3 inh -4, HTRA1 inh -4 and mABHD4 FP 0.
For O=C(Nc1ccccc1N1CCOCC1)c1ccccc1NS(=O)(=O)c1ccc(F)c(F)c1 the results were rCAG binder 38*, SIAE inh 3, TCR-CD3 inh -1, HTRA1 inh -2, mABHD4 FP 13, rCAG binder conf 30 and DNA CAG counter 7.2*.
For Cc1oc2c(cc(NS(=O)(=O)c3ccc(C(C)C)cc3)c3ccccc32)c1C(=O)O the results were rCAG binder 54*, SIAE inh 0, TCR-CD3 inh -5, HTRA1 inh -22, mABHD4 FP 9, rCAG binder conf 63* and DNA CAG counter 28*.
For CC(c1cccs1)N(Cc1ccco1)C(=S)Nc1ccccc1Cl (centres undefined) the results were rCAG binder 4, SIAE inh -6, TCR-CD3 inh 0, HTRA1 inh -8 and mABHD4 FP 1.
Screening O=C(NCc1ccccc1)c1ccc2c(=O)[nH]c3c(C(=O)NCC4CCCO4)sc(=S)n3c2c1 (centres undefined) returned rCAG binder 50*, SIAE inh -2, TCR-CD3 inh 5, HTRA1 inh -4, mABHD4 FP 26, rCAG binder conf 91* and DNA CAG counter 66*.
`Cc1ccccc1Oc1ccc2c(c1)[C@@H]1C[C@H](N(C)C(=O)NC3CCCCC3)[C@H]([C@H](C)O)C(=O)N1CC2` gave rCAG binder 8, SIAE inh -1, TCR-CD3 inh -11, HTRA1 inh -20 and mABHD4 FP -1.
CCOC(=O)C1=C(CS(=O)(=O)c2ccc(F)cc2)NC(=O)NC1c1cc(OC)c(O)c(OC)c1 (centres undefined) was read as rCAG binder 2, SIAE inh 8, TCR-CD3 inh 5, HTRA1 inh 2 and mABHD4 FP -1.
CC(=O)Nc1ccc(S(=O)(=O)Nc2nc3ccccc3nc2Nc2ccc3ccccc3c2)cc1 was read as rCAG binder 75*, SIAE inh -1, TCR-CD3 inh -5, HTRA1 inh 2, mABHD4 FP 18, rCAG binder conf 93* and DNA CAG counter 82*.
For CC(C)n1c(SCC(=O)Nc2ccccc2)nc2c1c(=O)[nH]c(=O)n2C the results were rCAG binder 0, SIAE inh 3, TCR-CD3 inh -1, HTRA1 inh -1 and mABHD4 FP -2.
Screening CCc1cc2ccccc2nc1SCC(=O)Nc1cc(OC)c(OC)cc1C(=O)O returned rCAG binder 53*, SIAE inh 5, TCR-CD3 inh 6, HTRA1 inh -5, mABHD4 FP 11, rCAG binder conf 45* and DNA CAG counter 13*.
`COc1cccc(/C=C/c2[nH]c(=O)[nH]c(=O)c2[N+](=O)[O-])c1O` gave rCAG binder 10, SIAE inh -3, TCR-CD3 inh -2, HTRA1 inh 2 and mABHD4 FP 0.
For Cc1ccc(S(=O)(=O)N2[C@@H](c3ccc(Cl)cc3)C(C(=O)O)=CC[C@H]2c2cccs2)cc1 the results were rCAG binder 67*, SIAE inh 5, TCR-CD3 inh -1, HTRA1 inh -17, mABHD4 FP 6, rCAG binder conf 54* and DNA CAG counter 17*.
Screening C[C@H](CO)N1C[C@H](C)[C@H](CN(C)Cc2ccc(C(=O)O)cc2)OCc2ccccc2-c2c(n(C)c3ccccc23)C1=O returned rCAG binder 48*, SIAE inh 1, TCR-CD3 inh -1, HTRA1 inh -5, mABHD4 FP 3, rCAG binder conf 50* and DNA CAG counter 14*.
For CCCc1cc(-c2n[nH]c(C)c2-c2ccc(C(=O)OCC)o2)c(O)cc1O the results were rCAG binder 6, SIAE inh 10, TCR-CD3 inh -2, HTRA1 inh -11 and mABHD4 FP 16.
`O=C(O)C1CC=CCC1C(=O)Nc1ccc(S(=O)(=O)N2CCCc3ccccc32)cc1` (centres undefined) gave rCAG binder 36*, SIAE inh -4, TCR-CD3 inh -12, HTRA1 inh -10, mABHD4 FP -13, rCAG binder conf 37* and DNA CAG counter 9.1*.
`Cc1cc(C)nc(N2N=C(c3ccccc3)CC2=O)n1` gave rCAG binder 3, SIAE inh 7, TCR-CD3 inh 1, HTRA1 inh 5 and mABHD4 FP -1.
CSCC[C@H](NC(=O)c1cc2c([nH]c3ccccc32)c(-c2ccccc2)n1)C(=O)O was read as rCAG binder 55*, SIAE inh -17, TCR-CD3 inh 2, HTRA1 inh -29, mABHD4 FP -11, rCAG binder conf 50* and DNA CAG counter 14*.
Screening N#Cc1cc(N2CCCCC2)c([N+](=O)[O-])cc1C#N returned rCAG binder -2, SIAE inh -2, TCR-CD3 inh 3, HTRA1 inh 1 and mABHD4 FP 5.
`Cc1cc(C)c(NC(=O)CSc2nc3ccc(NC(=O)CSc4nnnn4Cc4ccccc4)cc3s2)c(C)c1` gave rCAG binder 28, SIAE inh -53, TCR-CD3 inh 8, HTRA1 inh -16 and mABHD4 FP -11.
`O=C(O)CSc1nc2sc3c(c2c(=O)n1Cc1ccccc1)CCCCC3` gave rCAG binder 53*, SIAE inh -4, TCR-CD3 inh -2, HTRA1 inh -35, mABHD4 FP -14, rCAG binder conf 54* and DNA CAG counter 17*.
`Cc1noc(NS(=O)(=O)c2ccc(NC(=O)c3ccc(N4C(=O)c5ccccc5C4=O)cc3)cc2)c1C` gave rCAG binder 74*, SIAE inh 0, TCR-CD3 inh 1, HTRA1 inh 2, mABHD4 FP 0, rCAG binder conf 59* and DNA CAG counter 26*.
For CSCC[C@H](NC(=O)Cc1c(C)c2cc3c(C)c(C)oc3cc2oc1=O)C(=O)N[C@@H](C(=O)O)c1ccccc1 the results were rCAG binder 40*, SIAE inh 0, TCR-CD3 inh 7, mABHD4 FP -1, rCAG binder conf 47* and DNA CAG counter 14*.
`CCn1nc(C(=O)Nc2ccc(S(=O)(=O)Nc3ncccn3)cc2)c2ccccc2c1=O` gave rCAG binder 4, SIAE inh 6, TCR-CD3 inh 3, HTRA1 inh 3 and mABHD4 FP -3.
Cc1cc(C(=O)N2CCCC(N3CCN(c4cccc(Cl)c4)CC3)C2)nc(C)n1 (centres undefined) was read as rCAG binder -9, SIAE inh -2, TCR-CD3 inh -3, HTRA1 inh 1 and mABHD4 FP -1.
